# Assay results published in article PMC11419141 (bioRxiv, 2024).
# Entries after “also recorded” stand apart in the source; their conditions may differ.
# Legend:
# [1] = system: Staphylococcus aureus subsp. aureus Rosenbach, ATCC 29213; experiment: Antibacterial growth assay, S. aureus; type: cell-based; details: for Inhibition of growth of S. aureus: at a concentration of 11.1 μM; for Antibacterial activity against S. aureus: in higher doses (100 μM)
# Outline: (§1)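 A single colony was grown overnight in cation-adjusted Mueller Hinton broth at 37 °C, 250 rpm, then diluted 100-fold. Cultures were grown for 24 h at 37 °C with test compound as a 7-concentration series. A600 was read, followed by a BacTiter-Glo ATP luminescence read. % growth inhibition was normalized to vancomycin/amikacin positive controls and DMSO negative control.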
# [2] = Total antioxidant capacity; details: CUPRAC, Trolox equivalent, at any one concentration tested, n=2
# Outline: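 Test compounds from DMSO stocks were dispensed acoustically as a 7-concentration series in 384-well plates. Freshly prepared Cu(II)-neocuproine reagent was added, mixed at 650 rpm for 2 min, then incubated sealed at 25 °C. A450 of the Cu(I)-neocuproine chelate was read at 1.5 h and 3 h. A Trolox standard curve was run on every plate, with values expressed as Trolox equivalents (mM). Fold over Trolox was taken as the ratio of linear-regression coefficients; n=2.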
# [3] = system: Mycobacterium smegmatis; experiment: Antibacterial growth assay, M. smegmatis; type: cell-based; details: at a high concentration of 300 μM
# Outline: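 Mycobacterium smegmatis grown in Middlebrook 7H9 with OADC at 37 °C, 250 rpm, with test compound as a 7-concentration series. A600 read at 24 h and 48 h, then an ATP luminescence read with BacTiter-Glo. % growth inhibition normalized to vancomycin/amikacin positive controls and DMSO negative control.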
# [4] = system: Klebsiella pneumoniae subsp. pneumoniae, ATCC 27736; experiment: Antibacterial growth assay, K. pneumoniae; type: cell-based; details: at a concentration of 300 μM
# Outline: as §1
# [5] = system: TZM-bl cells; experiment: Cytotoxicity to cells in the anti-HIV assay; type: cell-based; details: toxic to cells in anti-HIV assay
# [6] = system: Nrf2-ARE signaling pathway in HepG2-ARE-Luc cells; experiment: ARE-Luciferase reporter assay for Nrf2 activation in HepG2 cell line; type: cell-based; details: Figure 5B at 10 μM
# Outline: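 HepG2 cells stably carrying an ARE-driven firefly luciferase reporter, seeded at 10,000 cells/well in complete medium (384-well). Test compounds given as a 7-concentration series for 18 h at 37 °C, 5% CO2. Controls were TBHQ and sulforaphane (positive) and DMSO vehicle. Luminescence was read after Steady-Glo for 30 min. Fold induction was taken as treated/vehicle ×100, with vehicle set at 100%; n=2.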
# [7] = system: HepG2 cell line; experiment: Compound cytotoxicity in ARE assay in HepG2 cell line; type: cell-based
# [8] = system: CXCR4-dependent NL4-3 virus; experiment: Anti-HIV TZM-bl assay, NL4-3 virus; type: cell-based, HIV-1; details: concentration not stated (any one concentration, Figure 6)
# Outline: (§2)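 TZM-bl cells (HeLa-derived; CD4, CCR5 and CXCR4; Tat-driven luciferase) kept in DMEM with 10% heat-inactivated FBS and gentamicin. Cells seeded at 5000/well onto test compound, then given virus with 8 μg/ml DEAE-dextran. Inoculum was 150,000 RLU equivalents for NL4-3 and 20,000 for BaL.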
# [9] = system: CCR5-dependent BaL virus; experiment: Anti-HIV TZM-bl assay, BaL virus; type: cell-based, HIV-1; details: concentration not stated (any one concentration, Figure 6)
# Outline: as §2
smiles,measurement,setting,value
Oc1cc(O)c2c(c1)O[C@H](c1ccc(O)c(O)c1)[C@H](O)C2 [(-)-Epicatechin],inhibition at 300 µM,"[1]; Staphylococcus aureus, ATCC29213, read-out: Inhibition against S. aureus",> 50%
"OC[C@H]1O[C@@H](Oc2cc3c(O[C@@H]4O[C@H](CO)[C@@H](O)[C@H](O)[C@H]4O)cc(O)cc3[o+]c2-c2ccc(O)c(O)c2)[C@H](O)[C@@H](O)[C@@H]1O [Cyanidin 3,5-O-diglucoside]",Total antioxidant capacity (TAC) relative to Trolox,[2],greater than 5 fold
OC[C@H]1O[C@@H](Oc2cc3c(O)cc(O)cc3[o+]c2-c2ccc(O)c(O)c2)[C@H](O)[C@@H](O)[C@H]1O [Cyanidin 3-O-galactoside],Total antioxidant capacity (TAC) relative to Trolox,[2],greater than 5 fold
OC[C@H]1O[C@@H](Oc2cc3c(O)cc(O)cc3[o+]c2-c2ccc(O)c(O)c2)[C@H](O)[C@@H](O)[C@@H]1O [Cyanidin 3-O-glucoside],Total antioxidant capacity (TAC) relative to Trolox,[2],greater than 5 fold
same,Inhibition of growth of S. aureus,[1],more than 50%
C[C@@H]1O[C@@H](OC[C@H]2O[C@@H](Oc3cc4c(O)cc(O)cc4[o+]c3-c3ccc(O)c(O)c3)[C@H](O)[C@@H](O)[C@@H]2O)[C@H](O)[C@H](O)[C@H]1O [Cyanidin 3-O-rutinoside],Total antioxidant capacity (TAC) relative to Trolox,[2],greater than 5 fold
same,Inhibition of growth of S. aureus,[1],more than 50%
same,Inhibition of M. smegmatis,[3],more than 50%
OC[C@H]1O[C@@H](Oc2cc3c(O)cc(O)cc3[o+]c2-c2ccc(O)c(O)c2)[C@H](O[C@@H]2OC[C@@H](O)[C@H](O)[C@H]2O)[C@@H](O)[C@@H]1O [Cyanidin 3-O-sambubioside],Total antioxidant capacity (TAC) relative to Trolox,[2],greater than 5 fold
same,Antibacterial activity against S. aureus,[1],showed antibacterial activity
same,Inhibition of M. smegmatis,[3],more than 50%
OC[C@H]1O[C@@H](O[C@H]2[C@H](Oc3cc4c(O)cc(O)cc4[o+]c3-c3ccc(O)c(O)c3)O[C@H](CO)[C@@H](O)[C@@H]2O)[C@H](O)[C@@H](O)[C@@H]1O [Cyanidin 3-O-sophoroside],Total antioxidant capacity (TAC) relative to Trolox,[2],greater than 5 fold
same,Antibacterial activity against S. aureus,[1],showed antibacterial activity
same,Inhibition of growth of K. pneumoniae,[4],more than 50%
C[C@@H]1O[C@@H](OC[C@H]2O[C@@H](Oc3cc4c(O)cc(O)cc4[o+]c3-c3cc(O)c(O)c(O)c3)[C@H](O)[C@@H](O)[C@@H]2O)[C@H](O)[C@H](O)[C@H]1O [Delphinidin 3-O-rutinoside],Total antioxidant capacity (TAC) relative to Trolox,[2],greater than 5 fold
same,Inhibition of growth of S. aureus,[1],more than 50%
COc1cc(/C=C/C(=O)O)ccc1O [Ferulic acid],Total antioxidant capacity (TAC) relative to Trolox,[2],on the same range as Trolox
O=C(O)c1cc(O)c(O)c(O)c1 [Gallic acid],Total antioxidant capacity (TAC) relative to Trolox,[2],greater than 5 fold
same,Cytotoxicity concentration,[5],80.42 ± 0.57 µM
"O=c1c(O[C@@H]2O[C@H](CO)[C@H](O)[C@H](O)[C@H]2O)c(-c2ccc(O)c(O)c2)oc2cc(O)cc(O)c12 [Hyperoside (Quercetin 3-galactoside), Hyperoside (quercetin 3-galactoside)]",Total antioxidant capacity (TAC) relative to Trolox,[2],greater than 5 fold
COc1cc(-c2oc3cc(O)cc(O)c3c(=O)c2O[C@@H]2O[C@H](CO)[C@@H](O)[C@H](O)[C@H]2O)ccc1O [Isorhamnetin 3-O-glucoside],Total antioxidant capacity (TAC) relative to Trolox,[2],on the same range as Trolox
same,ARE activation,[6],activated ARE activity
same,Cytotoxicity to the cells in ARE assay,[7],non-cytotoxic to the cells
COc1cc(-c2oc3cc(O)cc(O)c3c(=O)c2O)ccc1O [Isorhamnetin],Total antioxidant capacity (TAC) relative to Trolox,[2],greater than 5 fold
same,Cytotoxicity concentration,[5],3.042 ± 0.27 µM
C[C@H]1O[C@H](OC[C@H]2O[C@@H](Oc3c(-c4ccc(O)cc4)oc4cc(O)cc(O)c4c3=O)[C@H](O)[C@@H](O)[C@@H]2O)[C@@H](O)[C@@H](O)[C@@H]1O [Kaempferol 3-O-rutinoside],Total antioxidant capacity (TAC) relative to Trolox,[2],on the same range as Trolox
"O=c1c(O[C@@H]2O[C@H](CO)[C@@H](O)[C@H](O)[C@H]2O)c(-c2ccc(O)cc2)oc2cc(O)cc(O)c12 [Kaempferol 3-glucoside, Kaempferol 3-glucoside (astragalin)]",Total antioxidant capacity (TAC) relative to Trolox,[2],on the same range as Trolox
O=c1c(O)c(-c2ccc(O)cc2)oc2cc(O)cc(O)c12 [Kaempferol],ARE activation,[6],activated ARE activity; also recorded: highest level of ARE activation
same,Cytotoxicity to the cells in ARE assay,[7],non-cytotoxic to the cells
same,Inhibition of HIV strain NL4-3,[8],more than 65%
same,Inhibition of HIV strain BaL,[9],didn’t significantly inhibit
same,Cytotoxicity concentration,[5],11.00 ± 0.62 µM
O=c1cc(-c2ccc(O)c(O)c2)oc2cc(O)cc(O)c12 [Luteolin],ARE activation,[6],activated ARE activity
same,Inhibition of HIV strain NL4-3,[8],more than 90%
same,Inhibition of HIV strain BaL,[9],more than 90%
same,Cytotoxicity concentration,[5],4.28 ± 0.45 µM
O=c1c(O)c(-c2cc(O)c(O)c(O)c2)oc2cc(O)cc(O)c12 [Myricetin],Total antioxidant capacity (TAC) relative to Trolox,[2],greater than 5 fold
same,Cytotoxicity concentration,[5],higher than 100 μM
O=C1C[C@@H](c2ccc(O)cc2)Oc2cc(O)cc(O)c21 [Naringenin],Total antioxidant capacity (TAC) relative to Trolox,[2],on the same range as Trolox
same,ARE activation,[6],activated ARE activity
same,Cytotoxicity to the cells in ARE assay,[7],non-cytotoxic to cells
O=C(/C=C/c1ccc(O)c(O)c1)O[C@@H]1C[C@@](O)(C(=O)O)C[C@@H](O)[C@@H]1O [Neochlorogenic acid (3-caffeoylquinic acid)],Total antioxidant capacity (TAC) relative to Trolox,[2],greater than 5 fold
OC[C@H]1O[C@@H](Oc2cc3c(O)cc(O)cc3[o+]c2-c2ccc(O)cc2)[C@H](O)[C@@H](O)[C@@H]1O [Pelargonidin 3-O-glucoside],Antibacterial activity against S. aureus,[1],showed antibacterial activity
same,Inhibition of growth of K. pneumoniae,[4],more than 50%
COc1cc(-c2[o+]c3cc(O)cc(O)c3cc2O[C@@H]2O[C@H](CO)[C@@H](O)[C@H](O)[C@H]2O)ccc1O [Peonidin 3-O-glucoside],Antibacterial activity against S. aureus,[1],showed antibacterial activity
same,Inhibition of growth of K. pneumoniae,[4],more than 50%
"O=c1c(O[C@@H]2O[C@H](CO)[C@@H](O)[C@H](O)[C@H]2O)c(-c2ccc(O)c(O)c2)oc2cc(O)cc(O)c12 [Quercetin-3-β-D-glucoside (hirsutrin), Quercetin-3-β-D-glucoside]",Total antioxidant capacity (TAC) relative to Trolox,[2],greater than 5 fold
O=c1c(O)c(-c2ccc(O)c(O)c2)oc2cc(O)cc(O)c12 [Quercetin],Total antioxidant capacity (TAC) relative to Trolox,[2],greater than 5 fold
same,ARE activation,[6],activated ARE activity
same,Cytotoxicity to the cells in ARE assay,[7],non-cytotoxic to the cells
same,Inhibition of HIV strain NL4-3,[8],more than 65%
same,Inhibition of HIV strain BaL,[9],didn’t significantly inhibit
same,Cytotoxicity concentration,[5],26.41 ± 3.91 µM
same,Antibacterial activity against S. aureus,[1],showed antibacterial activity
O=C(O)C=Cc1ccc(O)cc1 [p-Coumaric acid],Total antioxidant capacity (TAC) relative to Trolox,[2],on the same range as Trolox
